Results collected from several papers.
Target: Acetylcholinesterase (ACHE, Homo sapiens, UniProt P22303)
Observed: enzyme activity
Action: inhibitor

| SMILES | test | setting | IC50 [nM] |
| --- | --- | --- | --- |
| C=CCn1c2cc(OC(=O)CCCCN3CCN(Cc4ccc(C(F)(F)F)cc4)CC3)ccc2c2ccnc(C)c21 | Ellman |  | 122 |
| CCCCNc1ccc(C(=O)OCCN(CC)CC)cc1 |  |  | 18700 |
| CNC(=O)Oc1cccc2ccccc12 | Ellman |  | 2780 |
| O=C(NCCCNc1c2c(nc3ccccc13)CCCC2)c1ccccc1O | Ellman |  | 1020 |
| C=CCn1c2cc(OC(=O)CCCCN3CCN(Cc4ccc(F)cc4)CC3)ccc2c2ccnc(C)c21 | Ellman |  | 89.4 |
| CCC(CC)CSc1ccccc1OC(=O)NC | Ellman |  | 5130 |
| C=CCn1c2cc(OC(=O)CCCCN3CCN(Cc4cccc(F)c4)CC3)ccc2c2ccnc(C)c21 | Ellman |  | 106 |
| CCOP(=S)(OCC)O/N=C(\C#N)c1ccccc1 |  |  | 22600 |
| Cc1cc(O)nc(O)n1 | Ellman |  | 191 |
| CN1CCN(CCCOc2ccc3occc(=O)c3c2)CC1 | Ellman | pH 7.4 | 65100 |
| O=c1[nH]cc(Br)c(=O)[nH]1 | Ellman |  | 151 |
| COc1cc(NS(C)(=O)=O)ccc1Nc1c2ccccc2nc2ccccc12 |  |  | 22500 |
| C=CCn1c2cc(OC(=O)CCCCN3CCN(Cc4ccccc4C(F)(F)F)CC3)ccc2c2ccnc(C)c21 | Ellman |  | 48.4 |
| C#CCN(C)c1nc(NCCCC2CCN(Cc3ccccc3)CC2)c(C#N)cc1C#N | Ellman |  | 26.3 |
| CN1CCN(CCCCOc2ccc3occc(=O)c3c2)CC1 | Ellman | pH 7.4 | 6430 |
| C#CCNc1nc(NCCCCC2CCN(Cc3ccccc3)CC2)c(C#N)cc1C#N | Ellman |  | 2.9 |
| Cn1ccc(=O)n(C)c1=O | Ellman |  | 388 |
| C#CCN(C)c1nc(NCCCCC2CCN(Cc3ccccc3)CC2)c(C#N)c(-c2ccccc2)c1C#N | Ellman |  | 25 |
| COc1ncccc1-c1cnn2ccc(N3CCN(C(=O)OC(C)C)CC3)nc12 |  |  | > 60000 |
| C=CCn1c2cc(OC(=O)CCCCN3CCN(Cc4ccc(Cl)cc4)CC3)ccc2c2ccnc(C)c21 | Ellman |  | 280 |
| CNC(=O)Oc1cccc2c1OC(C)(C)O2 | Ellman |  | 182 |
| C=CCn1c2cc(OC(=O)CCCN3CCN(Cc4ccccc4)CC3)ccc2c2ccnc(C)c21 | Ellman |  | 49.7 |
| c1ccc2c(c1)[I+]c1ccccc1-2 |  |  | 16100 |
